Test results: ChEMBL document CHEMBL4000256, “Light-Regulated NO Release as a Novel Strategy To Overcome Doxorubicin Multidrug Resistance” (ACS Med Chem Lett, 2017)
Activity calls are given as the source filed them. No cut-off for these calls is given here.

Experiments:
H9c2 [1] = assay: Cytotoxicity against 7 mW/cm'2 irradiated rat H9c2 cells at 5 uM measured after 20 mins by spectrophotometric method; format: cell-based; details: h9c2, 20 min
In short: (§1)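 Human fibroblasts or rat H9c2 cardiomyocytes kept 20 min at room temperature in PBS, either in the dark or irradiated at λexc 400 nm, 7 mW/cm2, with or without 5 μM test agent. Cytotoxicity measured in triplicate; means ± SD, n = 3.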

M14 [2] = assay: Dark toxicity in human M14 cells assessed as increase in nitrite levels at 5 uM measured after 20 mins by Griess reagent based spectrophotometric method; format: cell-based; details: m14, 20 min
Fibroblast [3] = assay: Dark toxicity against human fibroblasts at 5 uM measured after 20 mins by spectrophotometric method; format: cell-based; in short: as §1
Fibroblast [4] = assay: Cytotoxicity against 7 mW/cm'2 irradiated human fibroblasts at 5 uM measured after 20 mins by spectrophotometric method; format: cell-based; in short: as §1
Bos taurus = species: Bos taurus; assay: Binding affinity to calf thymus duplex DNA by fluorescence spectroscopic method
H9c2 [5] = assay: Dark toxicity against rat H9c2 cells at 5 uM measured after 20 mins by spectrophotometric method; format: cell-based; details: h9c2, 20 min; in short: as §1
M14 [6] = assay: Cytotoxicity against 7 mW/cm'2 irradiated human M14 cells assessed as increase in LDH release at 5 uM measured after 20 mins by spectrophotometric method; format: functional, cell-based
In short: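 Cells (M14 melanoma, human fibroblasts or rat H9c2 cardiomyocytes) kept 20 min at room temperature in PBS under 400 nm light (7 mW/cm2), alone or with 5 μM compound, given alone or with equimolar 5 μM doxorubicin. Damage read as extracellular LDH release. Triplicate measurements, n = 3.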

M14 [7] = assay: Dark toxicity in human M14 cells assessed as increase in LDH release at 5 uM measured after 20 mins by spectrophotometric method; format: cell-based; details: m14, 20 min
In short: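 Cells (M14 melanoma, human fibroblasts or rat H9c2 cardiomyocytes) kept 20 min at room temperature in PBS in the dark, with 5 μM compound, given alone or with equimolar 5 μM doxorubicin. Cytotoxicity read as extracellular LDH release. Triplicate measurements, n = 3.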

## COc1cccc2c1C(=O)c1c(O)c3c(c(O)c1C2=O)C[C@@](O)(C(=O)CO)C[C@@H]3O[C@H]1C[C@H](N)[C@H](O)[C@H](C)O1.Cl [DOXORUBICIN HYDROCHLORIDE]
H9c2 [1]
  Activity: Toxic
M14 [2]
  Activity: Non-Toxic
Fibroblast [3]
  Activity: Toxic
Fibroblast [4]
  Activity: Toxic
Bos taurus
  K: 630000 M⁻¹
H9c2 [5]
  Activity: Toxic
M14 [6]
  Activity: inactive
M14 [7]
  Activity: Non-Toxic
